Assay results reported in paper PMC6333999 (Cancer Research and Treatment : Official Journal of Korean …, 2018).

Experiments:
[1] = test system: p38α; assay: SPR binding of peptide with p38α; details: BIAcore 3000, p38α on Ni-NTA chip, peptide in HBS-EP buffer
Summary of the method: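 Pure p38α protein captured on an Ni-NTA chip. Test peptide in HBS-EP buffer injected at 0.23, 0.46 and 0.77 mM. Sensorgrams recorded, and association (KA) and dissociation (KD) constants fitted from them.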

[2] = test system: p38δ; assay: Percentage inhibition assay by ELISA; format: biochemical
Summary of the method: (§1)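 Added to ATF-2-coated plates, 1 h at 37°C. Anti-phospho-ATF-2 1:400, then AP anti-rabbit IgG 1:4,000, each 1 h at 37°C. pNPP (pH 8.1) 90 min, NaOH stop, A405. Enzyme without peptide taken as 100% activity for % inhibition.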

[3] = test system: p38α; assay: Percentage inhibition assay by ELISA; format: biochemical; details: ATF-2 substrate, same experiment as p38δ
Summary of the method: as §1

[4] = test system: p38α; details: background statement, no reference given; cited from earlier work
[5] = target: T1, recombinant GST-tag p38δ protein (UniProt O15264); assay: SPR
T1 sequence: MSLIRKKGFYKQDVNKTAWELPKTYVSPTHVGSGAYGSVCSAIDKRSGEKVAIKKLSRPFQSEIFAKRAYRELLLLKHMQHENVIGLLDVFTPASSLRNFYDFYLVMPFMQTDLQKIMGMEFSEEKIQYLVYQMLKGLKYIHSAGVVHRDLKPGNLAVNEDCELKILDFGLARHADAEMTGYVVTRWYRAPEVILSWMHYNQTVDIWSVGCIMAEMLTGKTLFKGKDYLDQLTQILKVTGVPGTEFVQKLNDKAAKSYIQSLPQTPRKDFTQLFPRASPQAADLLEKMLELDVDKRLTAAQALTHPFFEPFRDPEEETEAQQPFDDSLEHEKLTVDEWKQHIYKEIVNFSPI

## WFYH
[1]
  binding to p38α: no binding was observed
[2]; 75 μM peptide, ELISA, ATF-2 substrate, 100 μM ATP, pH 7.5, 37°C, 1 hour, 405 nm
  percentage inhibition of p38δ: 77%
[2]; kinetic assays, pure p38δ protein incubated with peptide
  phosphorylation of ATF-2 by p38δ: reduction in phosphorylation of ATF-2
[3]
  inhibition of p38α: no inhibition

## C[S+]([O-])c1ccc(-c2nc(-c3ccncc3)c(-c3ccc(F)cc3)[nH]2)cc1 (stereo not drawn) [SB203580]
[4]
  specificity for p38α: very specific p38α inhibitor

## WFYH [WFYH tetrapeptide]
[5]
  Kd: 704 pM
